# Screening results from PubChem BioAssay.
# IMP-1 inh = blocks Pseudomonas aeruginosa IMP-1 metallo-beta-lactamase. inhibition, % at 5.6 µM. 0.45% of 290,000 active. purified IMP-1, nitrocefin hydrolysis, epi-absorbance fluorescence;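 active = inhibition above the mean plus 3 SD of all compounds in the same screening run, cut at about 4.5% in these data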;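 note: 0% = IMP-1 with DMSO and 100% = DMSO wells lacking enzyme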
#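 Material – recombinant IMP-1 enzyme, purified · Amount – IMP-1 0.2 nM before substrate addition · Medium – HEPES buffer pH 7.1 with ZnSO4 and Brij 35 · Timing – 25 °C, 15 min preincubation, 25 min reaction · Measured by – plate fluorescence quenching by hydrolysis product, ex 480/em 530 nm · Read-out – percent enzyme inhibition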
# PvdQ acylase = blocks Pseudomonas aeruginosa PvdQ acylase activity; purified PvdQ acylase, fluorescence plate reader; inhibition, % at 10 µM; 0.063% of 340,000 active; AID 488965; in the data active = inhibition above about 30%, passing the limit was not always enough;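 note: 0% = vehicle neutral wells and 100% = reference inhibitor wells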
# FID counter = displaces DNA intercalator in HCV helicase counter-screen. 0.17% of 290,000 active. inhibition, % at 7.9 µM. DNA fluorescent intercalator displacement, fluorescence; in the data active = inhibition above about 37%;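 note: 0% = vehicle and 100% = reference compound; higher means more ethidium bromide displaced from hairpin DNA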
# VIM-2 inhibitor = blocks Pseudomonas aeruginosa VIM-2 metallo-beta-lactamase | purified VIM-2, nitrocefin hydrolysis, epi-absorbance fluorescence | inhibition, % at 5.6 µM | 0.89% of 290,000 active | AID 1527;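 active = inhibition above the mean of all tested compounds plus 3 SD, cutoff set per screening run, cut at about 7.5% in these data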;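 note: red hydrolysis product quenches plate fluorescence so inhibitors raise well fluorescence; 0% = enzyme with DMSO and 100% = DMSO without enzyme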
# RAD54 inh = RAD54 (human) branch migration inhibition. 0.14% of 360,000 active. inhibition, % at 10.4 µM. RAD54 Holliday junction branch migration, FAM/BHQ fluorescence. Q92698. AID 602329;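 active = mean normalized replicate activity at least 40 and at least half of replicates scoring 40 or more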;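 note: 0% = median of neutral control wells and 100% = median of positive control wells; inhibitors cause a drop in the FAM fluorescence signal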
# Target sequence (Q92698 whole entry, looked up): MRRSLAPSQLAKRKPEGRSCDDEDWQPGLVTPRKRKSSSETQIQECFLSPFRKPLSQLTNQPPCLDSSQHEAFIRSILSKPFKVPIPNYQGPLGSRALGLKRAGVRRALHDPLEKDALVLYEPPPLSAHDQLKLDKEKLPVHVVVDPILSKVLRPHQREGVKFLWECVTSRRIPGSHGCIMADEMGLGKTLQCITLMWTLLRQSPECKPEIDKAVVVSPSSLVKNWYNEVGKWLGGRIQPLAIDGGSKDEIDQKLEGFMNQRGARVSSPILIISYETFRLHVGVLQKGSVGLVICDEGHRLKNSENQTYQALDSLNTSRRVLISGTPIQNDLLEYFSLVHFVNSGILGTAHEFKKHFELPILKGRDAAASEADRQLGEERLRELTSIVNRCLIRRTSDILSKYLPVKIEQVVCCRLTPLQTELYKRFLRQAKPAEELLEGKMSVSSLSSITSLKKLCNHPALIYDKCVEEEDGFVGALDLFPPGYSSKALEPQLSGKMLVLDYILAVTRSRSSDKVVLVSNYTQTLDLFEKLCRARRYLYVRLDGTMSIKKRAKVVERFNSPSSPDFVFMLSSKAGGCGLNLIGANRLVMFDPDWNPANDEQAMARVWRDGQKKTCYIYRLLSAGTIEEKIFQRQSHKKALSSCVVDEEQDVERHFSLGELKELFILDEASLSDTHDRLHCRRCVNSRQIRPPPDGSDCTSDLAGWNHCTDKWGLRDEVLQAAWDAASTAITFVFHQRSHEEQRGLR
# Active calls of the source: *; . = no result shown. The list is not random: actives were taken first. Their share in the collection is about 1%.
SMILES,IMP-1 inh,PvdQ acylase,FID counter,VIM-2 inhibitor,RAD54 inh
CCCc1c(CC)c(=N)c2ccccc2n1C,8.8*,7,8,-4,.
COc1ccc(NC(=O)Nc2ccc3c(c2)C(=O)N([C@H](C)CO)C[C@H](C)[C@H](CN(C)S(C)(=O)=O)O3)cc1,.,.,.,.,8
Cc1noc(C)c1NC(=O)N(C)C[C@H]1OCCCC[C@H](C)Oc2ccc(NC(=O)CCC(F)(F)F)cc2C(=O)N([C@@H](C)CO)C[C@@H]1C,.,.,.,.,-4
Cc1noc(C)c1S(=O)(=O)Nc1ccc2c(c1)C(=O)N([C@@H](C)CO)C[C@H](C)[C@H](CN(C)S(=O)(=O)c1c(C)noc1C)OCCCC[C@@H](C)O2,.,.,.,.,8
CN1C(=O)c2cc(NC(=O)C3CCCCC3)ccc2OC[C@@H]2O[C@H](CC(=O)NCc3ccccc3F)CC[C@@H]21,.,.,.,.,5
C[C@@H]1CCCCO[C@@H](CN(C)C(=O)CCCN(C)C)[C@@H](C)CN([C@H](C)CO)C(=O)c2cc(NC(=O)Nc3ccccc3)ccc2O1,.,.,.,.,-5
C=CCOC(=O)C(=O)/C=C/c1coc2ccccc2c1=O,-1,8,-22,8.3*,2
O=C(C1=NN[C@@H]2C(=O)N(c3cccc(C(F)(F)F)c3)C(=O)[C@H]12)C(c1ccccc1)c1ccccc1,-3,-4,-12,-2,2
COC(=O)C[C@@H]1C[C@H]2c3cc(NC(=O)CN(C)C)ccc3O[C@H]2[C@@H](CO)O1,.,.,.,.,5
O=C(CSc1nc2ccccc2[nH]1)Nc1nc(-c2cccc(Br)c2)cs1,-4,-4,4,-3,.
C[C@@H]1CN([C@H](C)CO)C(=O)c2cc(C#Cc3ccccc3)cnc2O[C@H]1CN(C)C(=O)C1CC1,.,.,.,.,-13
COc1ccc(C2c3sc(=O)[nH]c3SC3C4CCC(C4)C23)cc1 (stereo not given),-2,-5,-25,2,.
CCN(CC)c1ccc2c(c1)OC(N)=C(C#N)C2c1cccnc1 (stereo not given),9.6*,-8,-12,6,-97
C[C@@H]1CN([C@@H](C)CO)C(=O)c2cc(NC(=O)CCC(F)(F)F)ccc2O[C@@H](C)CCCCO[C@@H]1CN(C)C(=O)Nc1ccccc1,.,.,.,.,-7
CCC(C)NC(=O)c1ccccc1C(=O)NC(C)CC (stereo not given),6.1*,-7,1,-1,.
CCN1CCN(CCCNC(=O)c2ccc3c(Cl)c4c(nc3c2)CCCC4)CC1,-1,-5,20,11*,15
O=C(Nc1cccc(O)c1)c1ccc(NC(=O)C2CCCO2)cc1 (stereo not given),-3,4,-3,-2,3
CO[C@H]1CN(C)C(=O)c2ccc(NC(=O)C3CCC3)cc2OC[C@H](C)N(C(=O)NC(C)C)C[C@H]1C,.,.,.,.,4
O=C1c2ccccc2C(=O)N1c1ccc(Cl)cc1,-4,.,1,-6,.
COCc1n[nH]c(=S)n1-c1ccccc1,-5,4,-1,5,-3
COc1ccc(CC(=O)Oc2ccccc2[N+](=O)[O-])cc1,13*,-7,1,0,5
CCOC(=O)c1[nH]c(C)c(C(=O)O)c1C,-3,.,-2,-2,.
O=C(CN1C(=O)/C(=C/c2ccccc2)SC1=S)NC1CCS(=O)(=O)C1 (stereo not given),-2,-4,-5,-1,9
COc1ccc(NC(=O)Nc2ccc3c(c2)C(=O)N([C@H](C)CO)C[C@@H](C)[C@H](CN(C)C(=O)NC(C)C)O3)cc1,.,.,.,.,-3
CCOC(=O)COc1cc(OCC(=O)OCC)c2c3c(c(=O)oc2c1)CCCC3,-2,-20,-31,9.4*,11
SMILES,IMP-1 inh,PvdQ acylase,FID counter,VIM-2 inhibitor,RAD54 inh
O=C(Nc1cc(Cl)cc(Cl)c1)N[C@H]1CC[C@H](CCNS(=O)(=O)c2cccc(F)c2)O[C@@H]1CO,.,.,.,.,-4
CC(/C=C1\SC(=S)N(CCCC(=O)Nc2ccc(C(=O)O)c(O)c2)C1=O)=C\c1ccccc1,1,.,39*,2,.
O=C(O)CC12CSc3[nH]c(=O)sc3C1c1ccccc1OC2=O (stereo not given),6.4*,.,-1,1,.
C[C@@H](NC(=O)C[C@@H]1C=C[C@@H](NC(=O)Cc2ccccn2)[C@@H](CO)O1)c1ccccc1,.,.,.,.,0
CN1C(=O)c2cc(NC(=O)C3CC3)ccc2OC[C@H]2O[C@H](CC(=O)NCc3ccccc3F)CC[C@H]21,.,.,.,.,0
O=C(CN1C(=O)/C(=C/c2ccccc2Cl)SC1=S)NC1C=CS(=O)(=O)C1 (stereo not given),12*,-13,-13,-3,-4
Cc1cc2nc3ccc(=[N+](C)C)cc-3sc2cc1N,0,-12,104*,6,.
C[C@@H]1CN([C@H](C)CO)C(=O)c2cc(NS(=O)(=O)c3cccs3)ccc2O[C@H]1CN(C)Cc1ccc(C(F)(F)F)cc1,.,.,.,.,4
O=C(Nc1ccc(Cl)cc1)N1CC=CCC1,8.1*,-17,0,-2,-8
O=C1CCN(S(=O)(=O)c2ccc(Cl)cc2)N1,-2,-8,4,5,0
OCCN=c1cc(-c2ccccc2)oc2ccc(Cl)cc12,0,9,7,0,82*
Cc1c2c(n3c(nc4ccccc43)c1C#N)N(CCN(C)C)CC2,-4,-36,18,11*,.
COc1ccc(C#Cc2ccc3c(c2)O[C@@H](CN(C)C(C)=O)[C@@H](C)CN([C@H](C)CO)S3(=O)=O)cc1,.,.,.,.,-4
CN(C)CCNc1ccc(Cl)cc1[N+](=O)[O-],-4,5,6,0,.
CNc1ccc(Br)cc(C(=O)/C=C/c2cccc(Cl)c2Cl)c1=O,5.9*,-12,-12,-2,.
C=CCOC(=O)C(=O)/C=C/c1c(C)n(C)n(-c2ccccc2)c1=O,0,-3,-4,0,0
CO[C@H]1CN(C)C(=O)c2ccc(NC(=O)C3CCCC3)cc2OC[C@@H](C)N(CCC(F)(F)F)C[C@H]1C,.,.,.,.,9
Cc1cc(C)cc(N2C(=O)CC(Sc3nnnn3-c3ccccc3)C2=O)c1 (stereo not given),7.2*,9,-17,-2,0
CC(/C=N/n1c(-c2cccnc2)n[nH]c1=S)=C\c1ccccc1,-2,5,-6,6,4
COc1ccc(-c2csc(NC(=O)c3ccc(S(C)(=O)=O)cc3)n2)cc1,5.6*,4,-2,-1,-2
CCCN(CCC)CCCNC(=O)c1cc2c(=O)[nH]c3ccccc3c2n1C,-1,-11,1,8.9*,.
Cc1ccc(NC(=O)CCCN2C(=O)/C(=C/C=C/c3ccccc3)SC2=S)cc1,7.2*,-6,-13,1,-7
COC(=O)c1ccc(-c2nc3ccccc3[nH]2)cc1,-2,40*,-3,-6,2
Cc1cc2oc(=O)cc(-c3cc4ccccc4o3)c2cc1O,6.0*,-8,-6,1,-8
O=C1OC(c2ccccc2)c2ccc3ccccc3c21 (stereo not given),-2,-15,1,9.5*,.
Cc1c(-n2c(-c3ccccc3Cl)n[nH]c2=S)c(=O)n(-c2ccccc2)n1C,-5,-9,-8,74*,2
